This data set can be described thus: Toxicity liver stage against HepG2, at 10uM. Also noted: test concentration 10 uM, cell line HepG2-A16-CD81EGFP. In kind it is cell-based. As to conditions: human, HepG2-A16-CD81EGFP cells; read-out: INHIBITION
An outline of the steps: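 Uninfected HepG2-A16-CD81EGFP cells, 3 × 10^3 per well, 1536-well, plated on prespotted compound at 10 μM final, parasite-free screening media added to match infected plates; puromycin 10 μM positive, DMSO 0.5% negative; run in parallel with 48 h PbLuc assay at 37 °C, 5% CO2; viability by CellTiter-Glo luminescence, normalized to controls.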

SMILES strings stand for the structures.

`O=C(NCC1CC1)[C@@H]1C[C@@H]2OCCN[C@@H]2C1`: the cytotoxicity at 10 µM is -131%.

Regarding `Cn1cccc1C(=O)N1C[C@H]2CN(CC3CC3)C(=O)[C@H]2C1`, the cytotoxicity at 10 µM is -103%.

In the case of `CC(C)Cc1ncc(CNc2cnccc2CO)s1`, the cytotoxicity at 10 µM was -6.53%.

Turning to `Cc1cc(C[C@@H]2CCC[C@H]2NCc2cccc(F)c2F)on1`, the cytotoxicity at 10 µM was -0.474%.

In the case of `Cn1nnc2c1CCN(C(=O)C1CC1)C2COCCN1CCCC1` (configuration not stated), the cytotoxicity at 10 µM worked out at 8.33%.

Take `CCO[C@@H]1CC[C@H]2[C@H]1OCCN2C(=O)c1nn(C)c2ccccc12`: the cytotoxicity at 10 µM is -2.69%.

`Cn1ncc2c(=O)[nH]c(CN3CCCc4cc(F)ccc43)nc21`: the cytotoxicity at 10 µM is -8.23%.

Turning to `CCCNC(=O)CCNC(=O)N1CCc2c(F)ccc(F)c2C1`, the cytotoxicity at 10 µM was -9.91%.

In the case of `CC1(C(=O)NCc2cccnc2Oc2ccc(F)c(F)c2)CCCNC1` (configuration not stated), the cytotoxicity at 10 µM is -0.37%.

Consider `Cn1nccc1CN1CCOC(c2ccc(-c3cncnc3)cn2)C1` (configuration not stated), for which the cytotoxicity at 10 µM was found to be 3.27%.

Consider `Cc1cc(CNc2nccc(N)n2)c2[nH]c(C)c(C)c2c1`, for which the cytotoxicity at 10 µM was -1.86%.

With `Cc1ccnc(N2CCC(C(N)=O)CC2)n1`, the cytotoxicity at 10 µM is -18.3%.

Turning to `CCOc1ccc(C(F)(F)F)cc1NCc1cc(C)on1`, the cytotoxicity at 10 µM was -49.3%.

On to `c1coc(-c2nnc(CN3CCCC(CN4CCCCCC4)C3)o2)c1` (configuration not stated), for which the cytotoxicity at 10 µM was -10.5%.

On to `CC(NC(=O)NCCc1ccc(Cl)s1)c1ccccn1` (configuration not stated), for which the cytotoxicity at 10 µM is -3.07%.

`CCOC1CCCN(C(=O)c2[nH]nc(C3CC3)c2Br)C1` (configuration not stated): the cytotoxicity at 10 µM is -5.4%.

Consider `COc1ccc2[nH]cc(-c3ccnc(NC4CCCC4)n3)c2c1`, for which the cytotoxicity at 10 µM is -6.33%.

Turning to `CS(=O)(=O)NCC1CCCCN1C(=O)c1cccc(C(F)(F)F)c1` (configuration not stated), the cytotoxicity at 10 µM was -2.02%.

In the case of `CNc1nc(C)c(C(=O)N2CCCCC2CCc2ccccc2)s1` (configuration not stated), the cytotoxicity at 10 µM came to 2.24%.

For the molecule `c1cc(CN2C[C@@H]3OCCN(CC4CCCO4)[C@@H]3C2)co1` (some centres not stated), the cytotoxicity at 10 µM was determined as 4.8%.

Consider `O=C(CN1CCN(CCO)CC1)NC(C1CC1)C1CC1`, for which the cytotoxicity at 10 µM was -6.56%.

`OC(CNCCn1cccn1)c1ccc(F)c(F)c1` (configuration not stated): the cytotoxicity at 10 µM was determined as 2.05%.

In the case of `CCn1c(C)nnc1SCCNC(=O)Cn1cnc2ccccc2c1=O`, the cytotoxicity at 10 µM is 8.28%.

`Cc1nccn1C1CCCN(C(=O)CCc2nc(C(C)C)no2)C1` (configuration not stated): the cytotoxicity at 10 µM was -6.27%.

`CC(C)OCCN1CCC(Nc2ncccn2)CC1`: the cytotoxicity at 10 µM was -1%.

As for `c1cnnc(N2CCCC2CNCc2nc(-c3cccs3)no2)c1` (configuration not stated), the cytotoxicity at 10 µM was -7.69%.

In the case of `CC(C)c1noc(CN2CCC3(CCCO3)CCC2=O)n1` (configuration not stated), the cytotoxicity at 10 µM was 0.145%.

For the molecule `CN(C)C(CNCc1nc(-c2ccsc2)no1)c1cccc(F)c1` (configuration not stated), the cytotoxicity at 10 µM was 12.9%.

`Cc1cnc(N2CCC3(CCN(Cc4csc(C)n4)C3=O)C2)nc1` (configuration not stated): the cytotoxicity at 10 µM is -102%.

As to `Cc1cc2ccccc2n1CC(=O)NC(C)C(=O)N1CCOCC1` (configuration not stated), the cytotoxicity at 10 µM was found to be 3.57%.

As to `CCc1ccccc1OC1CN(C(=O)c2sccc2N)C1`, the cytotoxicity at 10 µM was 14.4%.

For the molecule `CC(C)(C)c1cc(C(=O)NCCN2CCCS2(=O)=O)[nH]n1`, the cytotoxicity at 10 µM was -8.16%.

Regarding `COc1ccc(CN2C[C@@H]3COC[C@@H](N4CCN(C)CC4)[C@@H]3C2)cc1`, the cytotoxicity at 10 µM was -103%.

As to `CC(C)N1CCO[C@@H]2CN(S(=O)(=O)c3cccs3)CC[C@@H]2C1`, the cytotoxicity at 10 µM is 5.9%.

`COc1cccc(C2CCN2C(=O)c2cc(C(C)C)on2)c1` (configuration not stated): the cytotoxicity at 10 µM is -2.96%.

In the case of `COc1ccccc1OCC(=O)n1ncc(C#N)c1N`, the cytotoxicity at 10 µM is -20%.

On to `O=C(CCc1ccccn1)N1CCCC1`, for which the cytotoxicity at 10 µM is -6.96%.

`Cn1c(CN2CCCC2)nnc1C1CCCN(C(=O)CN2CCCC2)C1` (configuration not stated): the cytotoxicity at 10 µM was -1.9%.

For `CCN(CC)S(=O)(=O)CC(=O)N1CCc2ccc(Cl)cc21`, the cytotoxicity at 10 µM was -5.42%.

Regarding `CCOCCN1CCN(Cc2coc(-c3cccc(F)c3)n2)CC1`, the cytotoxicity at 10 µM is -2.87%.

In the case of `COC(CNC(=O)c1cc(C)on1)c1ccccc1C` (configuration not stated), the cytotoxicity at 10 µM was -17.8%.

In the case of `Cc1nnc([C@@H]2C[C@H]3CN(C4CCC4)C[C@H]3O2)[nH]1`, the cytotoxicity at 10 µM is 8.89%.

Regarding `Cc1nc(O)cc(C2CCCN(Cc3c(Cl)cncc3Cl)C2)n1` (configuration not stated), the cytotoxicity at 10 µM was -5.4%.

Regarding `NC(=O)c1cnn2c1NCC(CNC1(c3ccccc3)CCC1)C2` (configuration not stated), the cytotoxicity at 10 µM was -8.84%.

Regarding `O=C(NCC(O)c1ccoc1)Nc1cccs1` (configuration not stated), the cytotoxicity at 10 µM was -11.1%.

For the molecule `CCNC(=O)N1CCC(=Cc2ccccc2)CC1`, the cytotoxicity at 10 µM stood at 3.87%.

Consider `CNC(=O)c1ccc(C2CN(C(=O)c3coc(C)n3)CCO2)nc1` (configuration not stated), for which the cytotoxicity at 10 µM was -7.69%.

As to `COCC1CN(C(C)=O)CCN(c2cc(C)ncn2)C1` (configuration not stated), the cytotoxicity at 10 µM was found to be 4.96%.

With `CNC(=O)NCC(=O)N1CCCC1Cc1cccc(F)c1` (configuration not stated), the cytotoxicity at 10 µM is -2.59%.

On to `Cc1n[nH]c(C)c1-c1nccnc1CC1CCCN(C)C1` (configuration not stated), for which the cytotoxicity at 10 µM was -18.3%.

Consider `O=C(c1ccoc1)N1CCCN(CC2CCOc3ccccc3C2)CC1` (configuration not stated), for which the cytotoxicity at 10 µM came to 0.0531%.

For the molecule `COc1cccc(N2CCN(C(=O)COc3c(C)occc3=O)CC2)c1`, the cytotoxicity at 10 µM is -1.29%.

With `CNC(=O)[C@@H]1C[C@H](n2cc(-c3ccc(CN4CC=CC4)cc3)nn2)CN1`, the cytotoxicity at 10 µM stood at 3.46%.

For the molecule `c1ccc(-c2nnc([C@H]3CCN(C4CCC4)C3)o2)cc1`, the cytotoxicity at 10 µM amounted to 1.74%.

On to `CN1CCN(S(=O)(=O)c2cccc(S(=O)(=O)C3CCS(=O)(=O)C3)c2)CC1` (configuration not stated), for which the cytotoxicity at 10 µM stood at 6.29%.

Turning to `CCc1nc(CN2CCCC(NCc3cccc(C(N)=O)c3)C2)no1` (configuration not stated), the cytotoxicity at 10 µM turned out to be 1.56%.

Consider `CCN(CC)Cc1ccc(C(=O)NC2CCc3cc(F)ccc32)o1` (configuration not stated), for which the cytotoxicity at 10 µM is -9.03%.

For the molecule `O=C(c1ccc(-c2cccc3c2CCNC3)o1)N1CCOCC1`, the cytotoxicity at 10 µM turned out to be 3.34%.

As to `Cc1cc(C(=O)NCCN2CCCCCC2)nn1C(C)(C)C`, the cytotoxicity at 10 µM stood at 2.45%.

Turning to `CCN1CCN(CC(O)c2ccc(F)cc2)CC1` (configuration not stated), the cytotoxicity at 10 µM was -9.41%.

For the molecule `Cc1cc(S(=O)(=O)N2CCCN3CCCC3C2)ccc1F` (configuration not stated), the cytotoxicity at 10 µM is 17%.

Consider `CC(C)Cc1cc(C(=O)NCC2CCN(c3ccccc3F)C2)on1` (configuration not stated), for which the cytotoxicity at 10 µM came to 0.075%.

In the case of `CS(=O)(=O)CCN1CCC(Nc2c(Cl)cccc2C#N)CC1`, the cytotoxicity at 10 µM was 2.22%.

For `NC(=O)c1cc(-n2cc(-c3cccc(C(=O)O)c3)cn2)cs1`, the cytotoxicity at 10 µM was -0.387%.

Consider `COc1ccc2cc(-c3n[nH]cc3CN3CCSCC3)ccc2c1`, for which the cytotoxicity at 10 µM turned out to be 2.22%.

Take `COc1ccccc1CNC(=O)CN(C)C(C)c1nccs1` (configuration not stated): the cytotoxicity at 10 µM was determined as 1.81%.

As to `CC(C)OCc1nn(C)c2c1CCN(Cc1ccco1)C2`, the cytotoxicity at 10 µM is -115%.

For `CN(Cc1nccn1C)C(=O)c1cccc(CCC(C)(C)O)c1`, the cytotoxicity at 10 µM is 1.26%.

For `O=C(NCC1CCOC1)c1csc(-c2ccccc2)n1` (configuration not stated), the cytotoxicity at 10 µM was -0.755%.

For `O=C(NCCOCCO)[C@@]12CNC[C@@H]1CN(C1CCCC1)C2`, the cytotoxicity at 10 µM is -16.4%.

`O=C(NCCN1CCCC1)c1ccc2c(-c3nccs3)noc2c1`: the cytotoxicity at 10 µM was -2.79%.

Consider `CC(C)CN1CCC2(CC1)C(=O)Nc1ccc(C(=O)NC(C)C)cc12`, for which the cytotoxicity at 10 µM is -13.9%.

Take `Cc1cc(CN2CCN(C(=O)NCc3ccco3)CC2)no1`: the cytotoxicity at 10 µM was -14.8%.

Regarding `Cc1cc(CN(C)CC2CCCCC2)no1`, the cytotoxicity at 10 µM turned out to be 13.2%.

On to `CN(C)CC(=O)N1CCC2(CCc3ccc(-c4ccncc4)cc32)CC1`, for which the cytotoxicity at 10 µM stood at 6.34%.

`CN(C)C(=O)N1Cc2nnn(C)c2C(COCc2cccnc2)C1` (configuration not stated): the cytotoxicity at 10 µM is 10.8%.

Take `Cc1cc(CN2CCCC2)cc(Oc2nc(C)cnc2C)c1`: the cytotoxicity at 10 µM is -2.54%.

As to `CCC(c1nc(C(C)C)nn1-c1ccncc1C)n1cccn1` (configuration not stated), the cytotoxicity at 10 µM is -13.9%.

Regarding `Cc1nc(CC(=O)N2CCOC(c3nc(C(C)(C)C)n[nH]3)C2)cs1` (configuration not stated), the cytotoxicity at 10 µM stood at 4.06%.

With `Cc1cnn(CCNCc2c(C)nn(CCO)c2C)c1`, the cytotoxicity at 10 µM was found to be 6.35%.

Take `COCCN(CC(C)C)C(=O)c1cccc(Nc2cnccn2)c1`: the cytotoxicity at 10 µM is -9.59%.

Take `N#Cc1cccc(CNCCNC(=O)Cc2cccc(F)c2)c1`: the cytotoxicity at 10 µM is 3.7%.

Take `Fc1ccc(C2(CNC3=NCCN3)CCCC2)cc1`: the cytotoxicity at 10 µM amounted to 12.9%.

As to `CCn1nccc1CNC(=O)C1CCC1`, the cytotoxicity at 10 µM was -2.17%.

For the molecule `CCCSCC(=O)N1CCN(c2ccc(OC)cc2)CC1C` (configuration not stated), the cytotoxicity at 10 µM is -166%.

Take `NC(=O)CC1CCCCN1C(=O)c1ccc2cc[nH]c2c1` (configuration not stated): the cytotoxicity at 10 µM is -4.02%.

Take `COc1cc(N2CC[C@H]3O[C@@H](C(=O)NC4CCCC4)CC[C@H]32)ncn1`: the cytotoxicity at 10 µM turned out to be 13.2%.

`c1cc2n(n1)CC(CNCc1ccc(OCC3CC3)nc1)CN2` (configuration not stated): the cytotoxicity at 10 µM was -3.97%.

As to `CCCC1CCCN(C(=O)CCn2cccn2)CC1` (configuration not stated), the cytotoxicity at 10 µM is -9.48%.

For the molecule `CN(CCc1ccccc1)c1cnn(CC(=O)N2CCSCC2)c(=O)c1`, the cytotoxicity at 10 µM is -8.74%.

For `CCOc1ncccc1NC(=O)NC1CCCN(S(C)(=O)=O)C1` (configuration not stated), the cytotoxicity at 10 µM is -3.62%.

For the molecule `O=C(Cn1cc(C(=O)O)cn1)Nc1c(Cl)cccc1Cl`, the cytotoxicity at 10 µM was found to be 1.57%.

On to `O=C([C@H]1CN(Cc2nccs2)C[C@H]2OCC[C@@H]12)N1CCCCO1`, for which the cytotoxicity at 10 µM was -111%.

Turning to `O=c1[nH]c(NCc2cccc(OC(F)F)c2)nc2c1CCNC2`, the cytotoxicity at 10 µM was 2.47%.

As for `CCOc1ccc(Cl)c(C(=O)N2CCN(CC(O)CC)CC2)n1` (configuration not stated), the cytotoxicity at 10 µM was -4.85%.

In the case of `COc1ccc(NC(=O)C(c2ccc(OC)cc2)N2CCOCC2)cc1` (configuration not stated), the cytotoxicity at 10 µM was -3.39%.

As for `Cn1cc(C[C@H]2[C@H](N3CCOCC3)CCN2C(=O)c2ccc[nH]2)cn1`, the cytotoxicity at 10 µM was -75%.

(Values after ChEMBL document CHEMBL4513216, “Probing the Open Global Health Chemical Diversity Library for Multistage-Active Starting Points for Next-Generation Antimalarials” (ACS Infect Dis, 2020).)
